The source made the active and inactive calls. The calls are words filed in the database; no cut-off is given here. Numbered stars: 1 amine (or outer) side, 2 acyl side, 3 side chain; on linkers, the order of the positions; unused ones are H or OH. Bridge positions count the residues as written; N and C are the ends. Square brackets hold non-standard residues; d marks the D form. Peptide text beside a SMILES is read from it. X1 = O=C([C@H](CC1C=Nc2ccccc21)N[*:1])[*:2]; Nle = CCCC[C@H](N)C(=O)O; Nva = CCC[C@H](N)C(=O)O; Abu = CC[C@H](N)C(=O)O
How the values were obtained:
Assay type in all cases: cell-based
[1] = molecular target: T1, Neuronal acetylcholine receptor; alpha3/beta4 (Rattus norvegicus, UniProt P04757+P12392); assay: Displacement of [3H]epibatadine from rat alpha3beta4 nAChR expressed in HEK293 cells after 2 hrs by betaplate counting analysis
Method in brief: (§1)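 Membranes from HEK293 cells stably expressing α3β4 or α4β2 nAChR, homogenised in 50 mM Tris pH 7.4 and washed by centrifugation. Incubated 2 h at room temperature with peptide and 0.31 nM [3H]epibatidine; filtered on PEI-soaked glass fibre, counted. Nonspecific binding with 0.1 μM unlabeled epibatidine. Ki by Cheng–Prusoff from IC50.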

[2] = molecular target: Neuronal acetylcholine receptor; alpha3/beta4 (Rattus norvegicus) (UniProt P04757+P12392); assay: Antagonist activity at rat alpha3beta4 nAChR expressed in HEK293 cells assessed as inhibition of epibatadine-induced effect at 10 uM after 30 mins by fluorescent membrane potential assay relative to mecamylamine
Method in brief: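 Rat α3β4 nAChR stably expressed in HEK293 cells; crude, SPE-desalted individual peptides tested at 10 μM in HBSS with membrane potential blue dye, 30 min at 37 °C. Fluorescence change read after epibatidine (0.1 μM). Percent inhibition set against 10 μM mecamylamine taken as 100%.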

[3] = molecular target: T1, Neuronal acetylcholine receptor; alpha3/beta4; assay: Antagonist activity at rat alpha3beta4 nAChR expressed in HEK293 cells assessed as inhibition of epibatadine-induced effect after 30 mins by fluorescent membrane potential assay
Method in brief: (§2)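 Stably transfected HEK293 lines (KXα3β4R2, KXα3β2R2, KXα4β2R2; rat subunits) grown in DMEM/10% FBS with G-418, plated 24 h before assay. Cells washed with HBSS, peptide added, then membrane potential blue dye, 30 min at 37 °C. Fluorescence (ex 565/em 530 nm) read up to 60 s after epibatidine to 0.1 μM. IC50 from maximal responses across concentrations; n = 4.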

[4] = molecular target: Neuronal acetylcholine receptor; alpha3/beta2 (Rattus norvegicus, UniProt P04757+P12390); assay: Antagonist activity at rat alpha3beta2 nAChR expressed in HEK293 cells assessed as inhibition of epibatadine-induced effect after 30 mins by fluorescent membrane potential assay; method in brief: as §2
[5] = molecular target: Neuronal acetylcholine receptor; alpha4/beta2 (Rattus norvegicus, UniProt P09483+P12390); assay: Antagonist activity at rat alpha4beta2 nAChR expressed in HEK293 cells assessed as inhibition of epibatadine-induced effect after 30 mins by fluorescent membrane potential assay; method in brief: as §2
[6] = molecular target: Neuronal acetylcholine receptor; alpha4/beta2 (Rattus norvegicus) (UniProt P09483+P12390); assay: Displacement of [3H]epibatadine from rat alpha4beta2 nAChR expressed in HEK293 cells up to 10 uM after 2 hrs by betaplate counting analysis; method in brief: as §1
[7] = molecular target: Neuronal acetylcholine receptor subunit alpha-7 (Homo sapiens) (UniProt P36544); assay: Inhibition of alpha7 nAChR (unknown origin) expressed in Xenopus laevis oocytes assessed as inhibition of acetylcholine-evoked current at 10 uM by voltage clamp technique
[8] = molecular target: T2, Neuronal acetylcholine receptor; alpha3/beta4 (Homo sapiens, UniProt P30926+P32297); assay: Inhibition of alpha3beta4 nAChR (unknown origin) expressed in Xenopus laevis oocytes assessed as inhibition of acetylcholine-evoked current by voltage clamp technique
Method in brief: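 Oocytes expressing α3 chimera/β4 nAChR, voltage-clamped at ~22 °C. Concentrations below 1 μM perfused, with 1 s ACh pulses every 1 min; 1 μM and above given as a 5 min static bath. Lowest concentration tested 10 nM. IC50 from a concentration–response curve with top and bottom fixed at 100 and 0; n = 3–5 oocytes per concentration.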

[9] = molecular target: Neuronal acetylcholine receptor; alpha3/beta2 (Homo sapiens) (UniProt P17787+P32297); assay: Inhibition of alpha3beta2 nAChR (unknown origin) expressed in Xenopus laevis oocytes assessed as inhibition of acetylcholine-evoked current up to 10 uM by voltage clamp technique
[10] = species: Homo sapiens; assay: Selectivity for alpha3beta4 nAChR (unknown origin) expressed in Xenopus laevis oocytes over alpha3beta2 nAChR (unknown origin) expressed in Xenopus laevis oocytes
[11] = molecular target: T2, Neuronal acetylcholine receptor; alpha3/beta4; assay: Inhibition of alpha3beta4 nAChR (unknown origin) expressed in Xenopus laevis oocytes assessed as inhibition of acetylcholine-evoked current at 10 uM by voltage clamp technique
[12] = molecular target: T2, Neuronal acetylcholine receptor; alpha3/beta4; assay: Inhibition of human alpha3beta4 nAChR expressed in Xenopus laevis oocytes by two-electrode voltage clamp technique

T1 sequence (P04757 whole entry): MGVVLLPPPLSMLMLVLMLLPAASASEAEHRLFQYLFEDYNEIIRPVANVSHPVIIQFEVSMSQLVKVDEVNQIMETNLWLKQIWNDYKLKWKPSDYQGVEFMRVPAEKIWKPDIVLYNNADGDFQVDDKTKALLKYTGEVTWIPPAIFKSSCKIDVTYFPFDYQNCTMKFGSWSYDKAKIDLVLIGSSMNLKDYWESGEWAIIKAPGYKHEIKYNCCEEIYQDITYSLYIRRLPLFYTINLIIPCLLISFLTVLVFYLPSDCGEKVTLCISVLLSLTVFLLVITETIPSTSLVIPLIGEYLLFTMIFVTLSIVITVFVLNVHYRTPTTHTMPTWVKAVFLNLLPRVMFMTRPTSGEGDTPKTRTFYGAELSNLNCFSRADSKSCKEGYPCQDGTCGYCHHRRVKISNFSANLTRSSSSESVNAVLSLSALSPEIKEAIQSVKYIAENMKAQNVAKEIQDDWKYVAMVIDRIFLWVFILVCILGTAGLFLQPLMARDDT
T1 sequence (P12392 whole entry): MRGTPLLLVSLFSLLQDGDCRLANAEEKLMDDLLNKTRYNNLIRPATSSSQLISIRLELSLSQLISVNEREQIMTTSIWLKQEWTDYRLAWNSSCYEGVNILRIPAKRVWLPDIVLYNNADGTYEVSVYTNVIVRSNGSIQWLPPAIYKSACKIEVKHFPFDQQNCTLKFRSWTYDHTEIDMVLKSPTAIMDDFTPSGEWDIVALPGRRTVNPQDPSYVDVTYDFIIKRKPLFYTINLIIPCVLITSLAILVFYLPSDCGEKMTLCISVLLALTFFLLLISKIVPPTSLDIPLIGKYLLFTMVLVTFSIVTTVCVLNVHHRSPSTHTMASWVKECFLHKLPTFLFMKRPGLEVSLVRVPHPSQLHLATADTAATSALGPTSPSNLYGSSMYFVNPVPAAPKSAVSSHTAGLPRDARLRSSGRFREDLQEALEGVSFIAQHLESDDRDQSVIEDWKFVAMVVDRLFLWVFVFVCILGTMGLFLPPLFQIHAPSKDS
Chain of Neuronal acetylcholine receptor; alpha3/beta2 (P04757 whole entry): as the sequence (P04757 whole entry) above
Chain of Neuronal acetylcholine receptor; alpha3/beta2 (P12390 whole entry): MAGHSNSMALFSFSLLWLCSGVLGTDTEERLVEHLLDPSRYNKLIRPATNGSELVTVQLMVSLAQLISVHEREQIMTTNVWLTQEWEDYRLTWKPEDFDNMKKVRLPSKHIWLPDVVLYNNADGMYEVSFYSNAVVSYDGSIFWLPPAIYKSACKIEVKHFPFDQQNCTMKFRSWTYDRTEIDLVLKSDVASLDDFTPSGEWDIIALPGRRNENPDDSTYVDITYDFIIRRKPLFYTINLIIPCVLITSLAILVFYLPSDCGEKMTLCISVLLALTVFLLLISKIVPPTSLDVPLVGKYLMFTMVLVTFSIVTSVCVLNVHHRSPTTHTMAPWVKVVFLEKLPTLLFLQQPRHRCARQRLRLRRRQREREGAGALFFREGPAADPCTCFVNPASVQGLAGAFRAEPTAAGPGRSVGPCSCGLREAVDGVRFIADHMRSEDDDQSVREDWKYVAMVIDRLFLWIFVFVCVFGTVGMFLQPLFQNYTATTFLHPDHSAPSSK
Chain of Neuronal acetylcholine receptor; alpha4/beta2 (P09483 whole entry): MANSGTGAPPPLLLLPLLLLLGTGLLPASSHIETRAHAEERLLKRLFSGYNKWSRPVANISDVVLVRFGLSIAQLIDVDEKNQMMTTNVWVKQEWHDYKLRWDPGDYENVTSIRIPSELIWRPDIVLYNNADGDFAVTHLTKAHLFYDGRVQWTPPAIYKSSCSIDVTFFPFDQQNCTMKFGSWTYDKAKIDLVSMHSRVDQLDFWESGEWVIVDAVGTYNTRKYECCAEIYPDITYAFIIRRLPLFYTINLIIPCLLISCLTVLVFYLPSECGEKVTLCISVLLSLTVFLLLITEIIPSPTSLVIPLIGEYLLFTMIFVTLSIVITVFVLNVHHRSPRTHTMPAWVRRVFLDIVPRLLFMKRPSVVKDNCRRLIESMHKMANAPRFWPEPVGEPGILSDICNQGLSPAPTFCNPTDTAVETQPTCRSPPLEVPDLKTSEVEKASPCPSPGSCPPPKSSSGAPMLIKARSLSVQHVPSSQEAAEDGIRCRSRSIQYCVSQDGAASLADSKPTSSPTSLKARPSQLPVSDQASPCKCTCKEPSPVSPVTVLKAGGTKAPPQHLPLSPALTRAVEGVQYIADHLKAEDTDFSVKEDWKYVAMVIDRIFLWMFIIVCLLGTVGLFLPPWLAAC
Chain of Neuronal acetylcholine receptor; alpha4/beta2 (P12390 whole entry): as the sequence (P12390 whole entry) above
Chain of Neuronal acetylcholine receptor subunit alpha-7 (Homo sapiens) (P36544 whole entry): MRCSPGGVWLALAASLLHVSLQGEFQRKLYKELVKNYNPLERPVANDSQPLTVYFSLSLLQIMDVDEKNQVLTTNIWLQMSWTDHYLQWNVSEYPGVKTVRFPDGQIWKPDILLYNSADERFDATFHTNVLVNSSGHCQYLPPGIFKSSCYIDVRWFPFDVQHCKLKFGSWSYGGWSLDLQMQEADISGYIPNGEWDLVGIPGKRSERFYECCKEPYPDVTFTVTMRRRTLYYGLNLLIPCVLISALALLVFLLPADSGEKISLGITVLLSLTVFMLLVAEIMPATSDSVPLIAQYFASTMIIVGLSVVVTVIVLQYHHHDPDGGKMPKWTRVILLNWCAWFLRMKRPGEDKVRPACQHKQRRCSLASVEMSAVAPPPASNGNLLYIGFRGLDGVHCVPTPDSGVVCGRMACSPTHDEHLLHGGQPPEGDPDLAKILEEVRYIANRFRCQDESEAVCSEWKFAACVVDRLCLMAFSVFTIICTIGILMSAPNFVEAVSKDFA
T2 sequence (P30926 whole entry, the tested form may be a part): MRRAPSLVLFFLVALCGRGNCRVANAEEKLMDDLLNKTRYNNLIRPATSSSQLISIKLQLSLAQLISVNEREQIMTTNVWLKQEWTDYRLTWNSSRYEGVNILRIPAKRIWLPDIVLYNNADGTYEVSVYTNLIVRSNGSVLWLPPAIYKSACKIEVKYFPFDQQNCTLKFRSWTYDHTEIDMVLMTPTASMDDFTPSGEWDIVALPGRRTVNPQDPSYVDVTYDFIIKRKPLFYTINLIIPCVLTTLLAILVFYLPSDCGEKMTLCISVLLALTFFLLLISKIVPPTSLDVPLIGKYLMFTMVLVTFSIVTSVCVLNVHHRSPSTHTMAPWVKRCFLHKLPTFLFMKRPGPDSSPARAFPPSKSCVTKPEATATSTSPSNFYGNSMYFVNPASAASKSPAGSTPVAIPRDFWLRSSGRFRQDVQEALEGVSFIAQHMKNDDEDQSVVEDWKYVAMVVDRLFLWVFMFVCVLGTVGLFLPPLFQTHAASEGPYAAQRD
T2 sequence (P32297 whole entry, the tested form may be a part): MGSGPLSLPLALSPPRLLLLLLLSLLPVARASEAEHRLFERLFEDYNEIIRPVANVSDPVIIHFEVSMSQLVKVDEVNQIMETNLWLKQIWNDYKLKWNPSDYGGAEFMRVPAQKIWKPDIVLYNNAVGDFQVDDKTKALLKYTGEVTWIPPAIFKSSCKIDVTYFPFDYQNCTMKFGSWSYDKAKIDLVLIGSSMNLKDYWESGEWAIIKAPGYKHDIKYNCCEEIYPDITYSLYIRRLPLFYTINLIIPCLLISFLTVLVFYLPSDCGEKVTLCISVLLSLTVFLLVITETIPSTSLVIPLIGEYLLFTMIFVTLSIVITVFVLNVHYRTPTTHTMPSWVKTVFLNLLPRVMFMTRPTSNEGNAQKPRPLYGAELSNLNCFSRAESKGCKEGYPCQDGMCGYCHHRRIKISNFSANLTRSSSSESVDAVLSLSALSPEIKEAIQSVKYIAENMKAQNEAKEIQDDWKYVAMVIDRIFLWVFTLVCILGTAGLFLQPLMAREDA

Structure (SMILES)	inhibition [2] [%]	IC50 [3] [µM]	IC50 [4] [µM]	IC50 [5] [µM]	further results
CCC[C@@H]1NC(=O)[C@H](CC)NC(=O)[C@H](Cc2ccccc2)NC(=O)[C@@H]2CSSC[C@H](NC(=O)CN)C(=O)N[C@@H](CSSC[C@@H](C(=O)O)NC(=O)[C@H](Cc3ccc(O)cc3)NC1=O)C(=O)N[C@@H](CO)C(=O)N[C@@H](Cc1cnc[nH]1)C(=O)N1CCC[C@H]1C(=O)N[C@@H](CC)C(=O)N2 (H-GCCSHP[Abu]CF[Abu][Nva]YC-OH; disulfide 2-8, 3-13)	109	0.183	> 10	> 10	Ki [1]: 0.27 µM; Activity [6]: inactive; inhibition [7]: inactive; inhibition [8]: Dose-dependent effect; inhibition [9]: inactive; Selectivity ratio [10]: > 1000; inhibition [11]: 75%
CCCC[C@@H]1NC(=O)[C@H](CC)NC(=O)[C@H](Cc2ccccc2)NC(=O)[C@@H]2CSSC[C@H](NC(=O)CN)C(=O)N[C@@H](CSSC[C@@H](C(=O)O)NC(=O)[C@H](Cc3ccc(O)cc3)NC1=O)C(=O)N[C@@H](CO)C(=O)N[C@@H](CCCC)C(=O)N1CCC[C@H]1C(=O)N[C@@H](CC)C(=O)N2 (H-GCCS[Nle]P[Abu]CF[Abu][Nle]YC-OH; disulfide 2-8, 3-13)	106	0.31	> 10	> 10	
CCC[C@@H]1NC(=O)[C@H](CC)NC(=O)[C@H](Cc2ccccc2)NC(=O)[C@@H]2CSSC[C@H](NC(=O)CN)C(=O)N[C@@H](CSSC[C@@H](C(=O)O)NC(=O)[C@H](Cc3ccc(O)cc3)NC1=O)C(=O)N[C@@H](CO)C(=O)N[C@@H](Cc1cnc[nH]1)C(=O)N1CCC[C@H]1C(=O)N1CCC[C@H]1C(=O)N2 (H-GCCSHPPCF[Abu][Nva]YC-OH; disulfide 2-8, 3-13)	92.6	0.298	> 10	> 10	Ki [1]: 0.794 µM; Activity [6]: inactive; inhibition [7]: 49.8%
CCCC[C@@H]1NC(=O)[C@H](Cc2c[nH]c3ccccc23)NC(=O)[C@H](Cc2ccccc2)NC(=O)[C@@H]2CSSC[C@H](NC(=O)CN)C(=O)N[C@@H](CSSC[C@@H](C(=O)O)NC(=O)[C@H](Cc3ccc(O)cc3)NC1=O)C(=O)N[C@@H](CO)C(=O)N[C@@H](Cc1cnc[nH]1)C(=O)N1CCC[C@H]1C(=O)N[C@@H](CC)C(=O)N2 (H-GCCSHP[Abu]CFW[Nle]YC-OH; disulfide 2-8, 3-13)	101	1.73	> 10	> 10	
CC[C@H](C)[C@@H]1NC(=O)[C@H](Cc2cnc[nH]2)NC(=O)[C@H](CCC(N)=O)NC(=O)[C@H](CC(N)=O)NC(=O)[C@H](CC(N)=O)NC(=O)CNC(=O)[C@H](C)NC(=O)[C@@H]2CSSC[C@H](NC(=O)CN)C(=O)N[C@@H](CSSC[C@@H](C(=O)O)NC1=O)C(=O)N[C@@H](CO)C(=O)N[C@@H](Cc1cnc[nH]1)C(=O)N1CCC[C@H]1C(=O)N[C@@H](C)C(=O)N2					IC50 [12]: 0.755 µM
CCCC[C@@H]1NC(=O)[C@H](CO)NC(=O)[C@@H]2CSSC[C@@H](C(=O)O)NC(=O)[C@@H]3CCCN3C(=O)[C@H](CCC)NC(=O)[C@H](CC)NC(=O)[C@H]([C@H](C)CC)NC(=O)[C@H](CSSC[C@H](NC(=O)CN)C(=O)N2)NC(=O)[C@@H]2CCCN2C(=O)[C@@H]2CCCN2C1=O	45.7				
CCCC[C@@H]1NC(=O)[C@H](CC)NC(=O)[C@H]([C@H](C)CC)NC(=O)[C@@H]2CSSC[C@H](NC(=O)CN)C(=O)N[C@@H](CSSC[C@@H](C(=O)O)NC(=O)[C@@H]3CCCN3C1=O)C(=O)N[C@@H](CO)C(=O)N[C@@H](CCCC)C(=O)N1CCC[C@H]1C(=O)N[C@@H](CC)C(=O)N2	42.9				
CCCC[C@@H]1NC(=O)[C@H](CC2C=Nc3ccccc32)NC(=O)[C@H](Cc2ccccc2)NC(=O)[C@@H]2CSSC[C@H](NC(=O)CN)C(=O)N[C@@H](CSSC[C@@H](C(=O)O)NC(=O)[C@@H]3CCCN3C1=O)C(=O)N[C@@H](CO)C(=O)N[C@@H](Cc1cnc[nH]1)C(=O)N1CCC[C@H]1C(=O)N[C@@H](CC)C(=O)N2 (stereo not given in full) (H-GCCSHP[Abu]CF[X1][Nle]PC-OH; disulfide 2-8, 3-13)	22.3				

— ChEMBL document CHEMBL3232963, “Discovery of a potent and selective α3β4 nicotinic acetylcholine receptor antagonist from an α-conotoxin synthetic combinatorial library” (J Med Chem, 2014)
